Experimental data reported in ChEMBL document CHEMBL4382192, “Discovery of a potent dual ALK and EGFR T790M inhibitor” (Eur J Med Chem, 2017).

Assays:
[1] = target: Serine/threonine-protein kinase SIK2 (Homo sapiens) (UniProt Q9H0K1); experiment: Binding affinity to wild-type human full length SIK2 (M1 to N926 residues) expressed in bacterial expression system assessed as residual binding level at 1 uM by Kinomescan method relative to control
In short: (§1)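 Single-point kinome-wide KINOMEscan binding panel, test compound at 1 μM, run by the provider's standard protocol.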

[2] = target: Mitogen-activated protein kinase kinase kinase kinase 2 (Homo sapiens) (UniProt Q12851); experiment: Binding affinity to wild-type human partial length MAP4K2 (M1 to G318 residues) expressed in mammalian expression system assessed as residual binding level at 1 uM by Kinomescan method relative to control
Mitogen-activated protein kinase kinase kinase kinase 2 (Homo sapiens), sequence (Q12851 whole entry, the tested form may be a part): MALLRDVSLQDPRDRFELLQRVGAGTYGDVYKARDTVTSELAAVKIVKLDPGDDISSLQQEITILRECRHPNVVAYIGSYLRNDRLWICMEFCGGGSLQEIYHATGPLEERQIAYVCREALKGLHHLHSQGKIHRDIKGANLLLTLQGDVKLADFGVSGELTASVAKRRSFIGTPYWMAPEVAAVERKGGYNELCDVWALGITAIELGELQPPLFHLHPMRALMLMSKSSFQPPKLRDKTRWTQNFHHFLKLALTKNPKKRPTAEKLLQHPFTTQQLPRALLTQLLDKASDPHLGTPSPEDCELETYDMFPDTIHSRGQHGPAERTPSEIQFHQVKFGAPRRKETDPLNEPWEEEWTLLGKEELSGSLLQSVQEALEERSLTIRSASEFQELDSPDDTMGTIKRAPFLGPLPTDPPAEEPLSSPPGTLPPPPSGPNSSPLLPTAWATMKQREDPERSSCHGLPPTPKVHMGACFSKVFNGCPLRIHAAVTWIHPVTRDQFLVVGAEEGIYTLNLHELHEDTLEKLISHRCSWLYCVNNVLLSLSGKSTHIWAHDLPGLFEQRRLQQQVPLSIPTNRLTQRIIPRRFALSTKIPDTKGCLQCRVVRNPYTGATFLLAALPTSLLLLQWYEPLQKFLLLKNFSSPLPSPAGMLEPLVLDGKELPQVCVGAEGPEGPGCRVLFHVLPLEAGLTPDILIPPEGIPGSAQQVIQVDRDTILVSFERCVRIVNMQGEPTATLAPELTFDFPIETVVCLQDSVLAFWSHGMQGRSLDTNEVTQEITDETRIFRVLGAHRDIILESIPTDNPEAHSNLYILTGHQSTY

[3] = target: TGF-beta receptor type-2 (Homo sapiens) (UniProt P37173); experiment: Binding affinity to wild-type human partial length TGFBR2 (I218 to K567 residues) expressed in bacterial expression system assessed as residual binding level at 1 uM by Kinomescan method relative to control
TGF-beta receptor type-2 (Homo sapiens), sequence (P37173 whole entry, the tested form may be a part, canonical isoform): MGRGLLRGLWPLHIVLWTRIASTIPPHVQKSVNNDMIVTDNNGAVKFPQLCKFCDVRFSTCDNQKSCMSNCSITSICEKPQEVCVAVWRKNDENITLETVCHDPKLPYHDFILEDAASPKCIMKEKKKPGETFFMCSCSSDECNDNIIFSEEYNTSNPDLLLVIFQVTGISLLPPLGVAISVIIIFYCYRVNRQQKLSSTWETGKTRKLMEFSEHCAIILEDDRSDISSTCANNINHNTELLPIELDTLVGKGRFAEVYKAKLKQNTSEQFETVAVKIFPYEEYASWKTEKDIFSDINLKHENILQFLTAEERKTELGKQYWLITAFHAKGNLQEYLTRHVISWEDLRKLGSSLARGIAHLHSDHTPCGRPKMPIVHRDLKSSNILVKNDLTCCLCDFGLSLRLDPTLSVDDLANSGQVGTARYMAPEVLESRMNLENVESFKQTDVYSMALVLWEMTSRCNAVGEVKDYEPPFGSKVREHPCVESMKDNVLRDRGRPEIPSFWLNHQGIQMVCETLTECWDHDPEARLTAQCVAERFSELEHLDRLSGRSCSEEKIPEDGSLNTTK

[4] = target: Casein kinase I isoform gamma-1 (Homo sapiens) (UniProt Q9HCP0); experiment: Binding affinity to wild-type human partial length CSNK1G1 (T15 to S353 residues) expressed in bacterial expression system assessed as residual binding level at 1 uM by Kinomescan method relative to control
Casein kinase I isoform gamma-1 (Homo sapiens), sequence (Q9HCP0 whole entry, looked up, the tested form may be a part, canonical isoform): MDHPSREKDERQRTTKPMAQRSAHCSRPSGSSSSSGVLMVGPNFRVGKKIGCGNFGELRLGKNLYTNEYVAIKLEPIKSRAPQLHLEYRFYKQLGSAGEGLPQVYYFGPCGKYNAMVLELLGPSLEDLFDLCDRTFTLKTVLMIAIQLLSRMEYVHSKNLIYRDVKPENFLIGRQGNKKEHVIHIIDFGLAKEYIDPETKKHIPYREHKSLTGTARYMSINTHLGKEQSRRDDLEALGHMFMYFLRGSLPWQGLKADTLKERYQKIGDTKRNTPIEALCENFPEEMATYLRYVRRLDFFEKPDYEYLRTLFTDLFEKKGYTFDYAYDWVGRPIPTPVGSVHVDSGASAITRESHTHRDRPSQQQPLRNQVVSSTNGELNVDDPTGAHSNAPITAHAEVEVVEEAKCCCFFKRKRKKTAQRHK

[5] = target: Tyrosine-protein kinase Lyn (Homo sapiens) (UniProt P07948); experiment: Binding affinity to wild-type human partial length LYN (C219 to Q511 residues) expressed in bacterial expression system assessed as residual binding level at 1 uM by Kinomescan method relative to control
Tyrosine-protein kinase Lyn (Homo sapiens), sequence (P07948 2-512 limits assumed): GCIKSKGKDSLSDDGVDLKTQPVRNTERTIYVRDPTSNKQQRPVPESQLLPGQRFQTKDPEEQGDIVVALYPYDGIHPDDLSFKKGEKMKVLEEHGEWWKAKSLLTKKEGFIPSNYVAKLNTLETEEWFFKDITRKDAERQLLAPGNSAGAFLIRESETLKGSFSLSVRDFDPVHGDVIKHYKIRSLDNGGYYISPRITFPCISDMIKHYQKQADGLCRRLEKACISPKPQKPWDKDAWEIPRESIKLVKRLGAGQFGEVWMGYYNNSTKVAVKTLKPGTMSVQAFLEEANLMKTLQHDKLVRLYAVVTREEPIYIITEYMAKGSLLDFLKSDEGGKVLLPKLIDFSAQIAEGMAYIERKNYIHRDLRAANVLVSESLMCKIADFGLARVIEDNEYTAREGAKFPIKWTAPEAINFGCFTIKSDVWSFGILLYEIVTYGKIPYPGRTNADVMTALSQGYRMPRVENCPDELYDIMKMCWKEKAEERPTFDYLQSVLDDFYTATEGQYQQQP

[6] = target: Calcium/calmodulin-dependent protein kinase type 1B (Homo sapiens) (UniProt Q6P2M8); experiment: Binding affinity to wild-type human partial length CAMK1B (W9 to A311 residues) expressed in mammalian expression system assessed as residual binding level at 1 uM by Kinomescan method relative to control
[7] = target: MAP/microtubule affinity-regulating kinase 4 (Homo sapiens) (UniProt Q96L34); experiment: Binding affinity to wild-type human partial length MARK4 (K29 to G340 residues) expressed in bacterial expression system assessed as residual binding level at 1 uM by Kinomescan method relative to control
[8] = target: Serine/threonine-protein kinase TAO1 (Homo sapiens) (UniProt Q7L7X3); experiment: Binding affinity to wild-type human partial length TAOK1 (M1 to A320 residues) expressed in mammalian expression system assessed as residual binding level at 1 uM by Kinomescan method relative to control
[9] = target: Phosphatidylinositol 5-phosphate 4-kinase type-2 beta (Homo sapiens) (UniProt P78356); experiment: Binding affinity to wild-type human full length PIP5K2B (M1 to T416 residues) expressed in bacterial expression system assessed as residual binding level at 1 uM by Kinomescan method relative to control; in short: as §1
Phosphatidylinositol 5-phosphate 4-kinase type-2 beta (Homo sapiens), sequence (P78356 whole entry, the tested form may be a part): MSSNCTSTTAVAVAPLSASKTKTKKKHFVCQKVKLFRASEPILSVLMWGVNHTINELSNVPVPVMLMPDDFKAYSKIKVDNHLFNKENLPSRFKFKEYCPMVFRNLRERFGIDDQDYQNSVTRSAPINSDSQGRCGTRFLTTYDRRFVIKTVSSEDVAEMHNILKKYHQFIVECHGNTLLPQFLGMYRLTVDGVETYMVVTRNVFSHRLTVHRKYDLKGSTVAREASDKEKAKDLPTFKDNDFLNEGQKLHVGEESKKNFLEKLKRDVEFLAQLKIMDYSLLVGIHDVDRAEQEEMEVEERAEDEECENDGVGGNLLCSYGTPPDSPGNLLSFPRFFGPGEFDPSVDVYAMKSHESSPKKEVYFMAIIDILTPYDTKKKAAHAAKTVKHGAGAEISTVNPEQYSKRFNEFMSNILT

[10] = target: Aurora kinase B (Homo sapiens) (UniProt Q96GD4); experiment: Binding affinity to wild-type human partial length AURKB (D25 to A303 residues) expressed in mammalian expression system assessed as residual binding level at 1 uM by Kinomescan method relative to control
[11] = test system: Tyrosine-protein kinase ABL1 (Homo sapiens), P00519 [F317I]; experiment: Binding affinity to human non-phosphorylated ABL1 F317I mutant (S229 to K512 residues) expressed in mammalian expression system assessed as residual binding level at 1 uM by Kinomescan method relative to control
In short: (§2)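 Kinome-wide selectivity panel run by the KINOMEscan method, with the test compound at a single concentration of 1 μM. Wild-type and mutant kinases were profiled in the same screen.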

[12] = target: Calcium/calmodulin-dependent protein kinase type IV (Homo sapiens) (UniProt Q16566); experiment: Binding affinity to wild-type human partial length CAMK4 (A22 to A322 residues) expressed in bacterial expression system assessed as residual binding level at 1 uM by Kinomescan method relative to control
Calcium/calmodulin-dependent protein kinase type IV (Homo sapiens), sequence (Q16566 whole entry, the tested form may be a part): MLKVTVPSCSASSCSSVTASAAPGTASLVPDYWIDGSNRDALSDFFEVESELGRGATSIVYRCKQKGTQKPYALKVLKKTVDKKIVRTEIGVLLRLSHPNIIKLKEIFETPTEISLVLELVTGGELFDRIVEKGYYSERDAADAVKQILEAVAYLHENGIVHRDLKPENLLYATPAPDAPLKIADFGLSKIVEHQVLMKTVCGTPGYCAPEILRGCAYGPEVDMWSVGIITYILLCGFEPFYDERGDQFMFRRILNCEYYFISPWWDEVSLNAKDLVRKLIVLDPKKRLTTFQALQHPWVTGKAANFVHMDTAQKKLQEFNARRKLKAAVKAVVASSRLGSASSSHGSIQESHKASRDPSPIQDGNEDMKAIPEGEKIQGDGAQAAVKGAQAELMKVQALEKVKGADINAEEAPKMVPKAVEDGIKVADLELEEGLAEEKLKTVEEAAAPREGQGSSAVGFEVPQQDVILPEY

[13] = target: Mitogen-activated protein kinase 7 (Homo sapiens) (UniProt Q13164); experiment: Binding affinity to wild-type human partial length ERK5 (M1 to A409 residues) expressed in bacterial expression system assessed as residual binding level at 1 uM by Kinomescan method relative to control
[14] = Clearance in mouse at 10 mg/kg, po; type: ADME, organism-based; conditions: in vivo
[15] = test system: ALK tyrosine kinase receptor (Homo sapiens), Q9UM73 [L1196M]; experiment: Binding affinity to wild-type human partial length ALK L1196M mutant (I1088 to E1409 residues) expressed in mammalian expression system assessed as residual binding level at 1 uM by Kinomescan method relative to control
[16] = target: Tyrosine-protein kinase Yes (Homo sapiens) (UniProt P07947); experiment: Binding affinity to wild-type human partial length YES (T257 to L543 residues) expressed in bacterial expression system assessed as residual binding level at 1 uM by Kinomescan method relative to control
[17] = target: Interleukin-1 receptor-associated kinase 1 (Homo sapiens) (UniProt P51617); experiment: Binding affinity to wild-type human partial length IRAK1 (R194 to S712 residues) expressed in mammalian expression system assessed as residual binding level at 1 uM by Kinomescan method relative to control
[18] = target: Testis-specific serine/threonine-protein kinase 3 (Homo sapiens) (UniProt Q96PN8); experiment: Binding affinity to wild-type human full length TSSK3 (M1 to T268 residues) expressed in mammalian expression system assessed as residual binding level at 1 uM by Kinomescan method relative to control
Testis-specific serine/threonine-protein kinase 3 (Homo sapiens), sequence (Q96PN8 whole entry, the tested form may be a part): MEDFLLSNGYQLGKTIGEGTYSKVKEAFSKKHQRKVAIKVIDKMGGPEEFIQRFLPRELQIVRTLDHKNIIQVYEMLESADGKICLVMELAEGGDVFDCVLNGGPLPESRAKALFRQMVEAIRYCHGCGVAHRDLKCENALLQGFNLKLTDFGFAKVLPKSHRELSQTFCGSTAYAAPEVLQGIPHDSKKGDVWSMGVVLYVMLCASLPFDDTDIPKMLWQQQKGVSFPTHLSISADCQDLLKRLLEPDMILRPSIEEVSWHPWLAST

[19] = test system: Receptor-type tyrosine-protein kinase FLT3 (Homo sapiens), P36888 [UNDEFINED MUTATION]; experiment: Binding affinity to human partial length FLT3 ITD/D835V double mutant expressed in bacterial expression system assessed as residual binding level at 1 uM by Kinomescan method relative to control; in short: as §2
[20] = target: Mitogen-activated protein kinase kinase kinase kinase 5 (Homo sapiens) (UniProt Q9Y4K4); experiment: Binding affinity to wild-type human partial length MAP4K5 (M1 to P297 residues) expressed in bacterial expression system assessed as residual binding level at 1 uM by Kinomescan method relative to control
[21] = target: Serine/threonine-protein kinase NLK (Homo sapiens) (UniProt Q9UBE8); experiment: Binding affinity to wild-type human full length NLK (M13 to E527 residues) expressed in bacterial expression system assessed as residual binding level at 1 uM by Kinomescan method relative to control; in short: as §1
Serine/threonine-protein kinase NLK (Homo sapiens), sequence (Q9UBE8 whole entry, the tested form may be a part): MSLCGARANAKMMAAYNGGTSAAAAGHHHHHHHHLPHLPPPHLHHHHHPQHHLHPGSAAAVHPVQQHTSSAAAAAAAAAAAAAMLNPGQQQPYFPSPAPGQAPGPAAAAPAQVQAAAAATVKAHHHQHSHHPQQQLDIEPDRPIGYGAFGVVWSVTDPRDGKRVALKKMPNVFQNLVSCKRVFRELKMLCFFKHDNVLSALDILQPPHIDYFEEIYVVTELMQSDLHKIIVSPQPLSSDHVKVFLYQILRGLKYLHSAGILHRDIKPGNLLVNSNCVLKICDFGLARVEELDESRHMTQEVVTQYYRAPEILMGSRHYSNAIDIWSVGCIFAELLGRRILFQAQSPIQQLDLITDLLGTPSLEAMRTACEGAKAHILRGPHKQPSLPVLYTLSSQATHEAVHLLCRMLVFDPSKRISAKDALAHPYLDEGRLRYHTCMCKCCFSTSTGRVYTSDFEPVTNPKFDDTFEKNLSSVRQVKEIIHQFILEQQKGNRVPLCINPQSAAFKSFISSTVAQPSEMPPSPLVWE

[22] = target: Serine/threonine-protein kinase MRCK alpha (Homo sapiens) (UniProt Q5VT25); experiment: Binding affinity to wild-type human partial length MRCKA (L57 to V418 residues) expressed in bacterial expression system assessed as residual binding level at 1 uM by Kinomescan method relative to control
[23] = test system: Mast/stem cell growth factor receptor Kit (Homo sapiens), P10721 [L576P]; experiment: Binding affinity to human partial length KIT L576P mutant (Y545 to D952 residues) expressed in bacterial expression system assessed as residual binding level at 1 uM by Kinomescan method relative to control; in short: as §2
[24] = test system: Mast/stem cell growth factor receptor Kit (Homo sapiens), P10721 [V559D]; experiment: Binding affinity to human partial length KIT V559D mutant (Y545 to D952 residues) expressed in bacterial expression system assessed as residual binding level at 1 uM by Kinomescan method relative to control; in short: as §2
Mast/stem cell growth factor receptor Kit (Homo sapiens), P10721 [V559D], sequence (P10721 whole entry V559D, the tested form may be a part): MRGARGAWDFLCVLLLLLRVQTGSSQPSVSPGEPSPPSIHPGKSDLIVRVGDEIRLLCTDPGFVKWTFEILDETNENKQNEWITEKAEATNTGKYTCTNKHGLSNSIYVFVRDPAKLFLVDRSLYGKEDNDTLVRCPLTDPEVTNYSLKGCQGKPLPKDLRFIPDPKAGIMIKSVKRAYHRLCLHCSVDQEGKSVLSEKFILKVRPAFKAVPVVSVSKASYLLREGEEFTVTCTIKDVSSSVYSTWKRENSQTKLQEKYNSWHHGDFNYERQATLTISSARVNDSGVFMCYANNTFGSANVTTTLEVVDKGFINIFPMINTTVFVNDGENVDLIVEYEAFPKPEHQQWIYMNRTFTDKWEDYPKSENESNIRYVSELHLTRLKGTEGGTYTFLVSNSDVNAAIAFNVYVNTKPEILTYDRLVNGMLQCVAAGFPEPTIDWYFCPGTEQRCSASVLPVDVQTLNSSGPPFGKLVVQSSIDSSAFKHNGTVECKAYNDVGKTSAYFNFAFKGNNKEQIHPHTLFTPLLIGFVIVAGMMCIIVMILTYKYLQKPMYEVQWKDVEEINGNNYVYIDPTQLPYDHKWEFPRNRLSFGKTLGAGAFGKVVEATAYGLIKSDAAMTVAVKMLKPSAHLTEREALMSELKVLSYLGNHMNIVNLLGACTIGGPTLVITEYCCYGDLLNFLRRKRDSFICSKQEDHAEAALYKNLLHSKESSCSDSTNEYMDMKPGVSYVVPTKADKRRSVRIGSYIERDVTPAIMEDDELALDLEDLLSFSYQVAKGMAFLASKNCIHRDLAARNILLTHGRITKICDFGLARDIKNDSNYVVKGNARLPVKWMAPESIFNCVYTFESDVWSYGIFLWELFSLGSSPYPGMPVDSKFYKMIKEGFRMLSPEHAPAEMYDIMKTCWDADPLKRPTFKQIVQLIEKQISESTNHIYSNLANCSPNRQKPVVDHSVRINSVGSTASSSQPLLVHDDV

## C=CC(=O)Nc1cc(Nc2ncc(Cl)c(Nc3ccccc3S(=O)(=O)C(C)C)n2)c(OC)cc1N(C)CCN(C)C
[1]
  Activity: 38%
[2]
  Activity: 77%
[3]
  Activity: 82%
[4]
  Activity: 74%
[5]
  Activity: 57%
[6]
  Activity: 15%
[7]
  Activity: 6%
[8]
  Activity: 0.45%
[9]
  Activity: 55%
[10]
  Activity: 39%
[11]
  Activity: 0.05%
[12]
  Activity: 9.4%
[13]
  Activity: 37%
[14]
  CL/F: 6.87 L/h/kg
[15]
  Activity: 0%
[16]
  Activity: 17%
[17]
  Activity: 21%
[18]
  Activity: 46%
[19]
  Activity: 12%
[20]
  Activity: 66%
[21]
  Activity: 55%
[22]
  Activity: 97%
[23]
  Activity: 9.1%
[24]
  Activity: 31%
